Calls of active or inactive are those of the source. The rule behind the calls is not given here.
What was measured:
[1] = target: T1, ATP-dependent Clp protease proteolytic subunit (Staphylococcus aureus (strain NCTC 8325)) (UniProt Q2G036); test: Inhibition of N-terminal His6-sumo-tagged full length Staphylococcus aureus ClpP expressed in Escherichia coli […] (DE3) assessed as Kinact/Ki ratio […] and measured after 1 hr by fluorescence based assay
T1 sequence (whole entry): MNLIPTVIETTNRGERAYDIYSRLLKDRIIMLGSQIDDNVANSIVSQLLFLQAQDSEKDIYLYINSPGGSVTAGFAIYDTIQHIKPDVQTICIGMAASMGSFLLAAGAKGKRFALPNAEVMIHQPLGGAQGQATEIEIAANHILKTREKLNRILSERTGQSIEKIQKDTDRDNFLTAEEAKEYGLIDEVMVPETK

[2] = Induction of hemolysis in sheep erythrocytes by measuring hemoglobin release incubated for 15 mins; format: cell-based, Ovis aries, Erythrocyte
Summary of the method: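 Serially diluted compound mixed directly with 2% sheep erythrocytes in 10 mM Tris pH 7.4, 0.9% NaCl. Buffer served as negative and water as positive control. After 1,500 rpm, 15 min spin, released hemoglobin read at 545 nm. Three experiments, triplicate tubes.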

[3] = Cytotoxicity in human HeLa cells assessed as reduction in cell viability incubated for 24 hrs by MTT assay; format: cell-based
Summary of the method: (§1)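 MTT assay. HeLa (3×10^3 cells) or HepG2 (4×10^3 cells) seeded in DMEM and grown 24 h, then given compound for a further 24 h. Absorbance read at 570 nm against DMSO wells. GI50 from dose-response fit; three experiments, triplicate wells.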

[4] = Cytotoxicity in human HepG2 cells assessed as reduction in cell viability incubated for 24 hrs by MTT assay; format: cell-based; summary of the method: as §1
[5] = target: T1, ATP-dependent Clp protease proteolytic subunit (Staphylococcus aureus (strain NCTC 8325)); test: Inhibition of N-terminal His6-sumo-tagged full length Staphylococcus aureus ClpP expressed in Escherichia coli […] assessed as enzyme activity recovery level at 20-fold molar excess pre-incubated for 10 mins before Suc-LY-AMC addition and measured after 1 hr followed by dialysis up to 72 hrs by fluorescence based assay relative to control; parameters: scale not given: the % may be the effect or the level left
Summary of the method: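 ClpP (1 μM, 100 mM Hepes pH 7.0, 100 mM NaCl) incubated 1 h at RT with 20-fold molar excess inhibitor or DMSO. Dialyzed at 4 °C, buffer changed after 6 h and then every 24 h. Aliquots assayed for peptidase activity with Suc-LY-AMC. Thrice, single sample.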

Staphylococcus aureus [6] = test: Inhibition of Staphylococcus aureus NCTC8325 with delta clpP assessed as reduction in bacteria-induced hemolysis of sheep erythrocytes by measuring hemoglobin release at 0.5 to 64 uM; format: functional, organism-based
Summary of the method: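 S. aureus NCTC8325 ΔclpP grown in MHB from OD600 0.05 to ~0.6 at 37 °C, then 8 h with serially diluted inhibitor or DMSO. Culture supernatant mixed 1:1 with 5% sheep erythrocytes, centrifuged 1,500 rpm for 15 min, hemoglobin at 545 nm. Thrice, triplicate tubes.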

[7] = target: T1, ATP-dependent Clp protease proteolytic subunit (Staphylococcus aureus (strain NCTC 8325)); test: Inhibition of ClpP in wild type Staphylococcus aureus NCTC8325 assessed as reduction in bacteria-induced hemolysis of sheep erythrocytes by measuring hemoglobin release incubated for 15 mins
Summary of the method: (§2)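 S. aureus strains grown overnight in MHB, diluted to OD600 0.05, then grown at 37 °C to OD600 ~0.6. Serially diluted inhibitor or DMSO added for 8 h more growth. Supernatant mixed 1:1 with 5% sheep erythrocytes, spun 1,500 rpm for 15 min, hemoglobin read at 545 nm. EC50 by nonlinear fit; thrice, triplicate tubes.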

[8] = target: T1, ATP-dependent Clp protease proteolytic subunit (Staphylococcus aureus (strain NCTC 8325)); test: Inhibition of ClpP in Staphylococcus aureus NCTC8325 with complemented deltaclpP/pYJ335::clpP (deltaclpP+) assessed as reduction in bacteria-induced hemolysis of sheep erythrocytes by measuring hemoglobin release incubated for 15 mins; summary of the method: as §2
Staphylococcus aureus [9] = test: Inhibition of virulence-related genes expression in methicillin-resistant Staphylococcus aureus ATCC 33591 assessed as reduction in agrB expression at 16 uM by qPCR analysis relative to control; format: functional
Summary of the method: (§3)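 Total RNA from 2×10⁸ CFU treated MRSA by liquid-nitrogen freeze-thaw and TRIzol; qPCR relative to gyrB endogenous control; three experiments, triplicate wells.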

Staphylococcus aureus [10] = test: Inhibition of virulence-related genes expression in methicillin-resistant Staphylococcus aureus ATCC 33591 assessed as reduction in aur expression at 4 to 16 uM by qPCR analysis relative to control; format: functional, organism-based; summary of the method: as §3
[11] = Toxicity in BALB/c mouse model of skin abscess infected with methicillin-resistant Staphylococcus aureus ATCC 33591 assessed as effect on body weight at 1.5 to 3 mg/kg injected into shaved area of skin once daily for 4 days measured every day; format: organism-based; conditions: in vivo, other, 96 h
Summary of the method: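 Female BALB/c mice, 6-8 weeks, n=5 per group, backs shaved and depilated 1 day before; 50 µL subcutaneous 1.7 × 10⁹ CFU/mL MRSA ATCC 33591. From 6 h post-infection, 40 µL vehicle, vancomycin 3 mg/kg, or compound 1.5 or 3 mg/kg injected at infection site once daily for 4 days; weight recorded daily. Skin homogenised in saline 12 h after last dose, plated on LB agar 37 °C ≥16 h; log10 CFU/abscess; t-test.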

[12] = Toxicity in BALB/c mouse model of skin abscess infected with methicillin-resistant Staphylococcus aureus ATCC 33591 assessed as effect on blood urea nitrogen levels at 1.5 to 3 mg/kg injected into shaved area of skin once daily for 4 days; format: organism-based; conditions: in vivo, other, 96 h
Summary of the method: (§4)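 Infected BALB/c mice (n=5/group) dosed 1.5 or 3 mg/kg into the infected skin once daily for 4 days; blood collected on day 4 and day 14, centrifuged 3,500 rpm 15 min, serum biochemistry analysed.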

[13] = Toxicity in BALB/c mouse model of skin abscess infected with methicillin-resistant Staphylococcus aureus ATCC 33591 assessed as effect on LDH levels at 1.5 to 3 mg/kg injected into shaved area of skin once daily for 4 days; format: organism-based; conditions: in vivo, other, 96 h; summary of the method: as §4
[14] = Toxicity in BALB/c mouse model of skin abscess infected with methicillin-resistant Staphylococcus aureus ATCC 33591 assessed as increase in direct bilirubin levels at 1.5 to 3 mg/kg injected into shaved area of skin once daily for 4 days measured on day 14; format: organism-based; conditions: in vivo, other, 96 h; summary of the method: as §4
Staphylococcus aureus [15] = test: (§5) Antivirulence activity against methicillin-resistant Staphylococcus aureus ATCC 33591 infected in BALB/c mouse model of skin abscess assessed as reduction in severe alveolar destruction at 1.5 to 3 mg/kg injected into shaved area of skin once daily for 4 days measured after 12 hrs post last dose by hematoxylin and eosin staining based optical microscopy; format: functional, organism-based
Summary of the method: (§6)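 Same MRSA ATCC 33591 skin-abscess model in female BALB/c mice (n=5/group), 40 µL compound at 1.5 or 3 mg/kg injected into the infected shaved skin once daily for 4 days. On day 4 infected skin and heart, liver, spleen, lung, kidney fixed in 4% paraformaldehyde, embedded, sectioned, H&E stained and examined by microscopy; PBS-treated uninfected and vehicle controls.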

Staphylococcus aureus [16] = test: as §5, with “interstitium thickening” for “severe alveolar destruction”; format: functional, organism-based; summary of the method: as §6

CC(C)C[C@H](NC(=O)[C@H](Cc1c[nH]c2ccccc12)NC(=O)c1cc(Cl)ccc1Cl)B(O)O
Ratio [1]: 16.7 ×10² /s.M
HC50 at 0.25 h [2]: > 500 µM
GI50 at 24 h [3]: 108 µM
GI50 at 24 h [4]: 83.4 µM
Activity [5]: 100%
inhibition (Staphylococcus aureus [6]): inactive
inhibition [7]: Dose-dependent effect
inhibition [8]: Dose-dependent effect
fold change (FC) (Staphylococcus aureus [9]): 2
inhibition (Staphylococcus aureus [10]): Active
Activity [11]: Non-Toxic
Activity [12]: Non-Toxic
Activity [13]: Non-Toxic
Activity [14]: Non-Toxic
Activity (Staphylococcus aureus [15]): Active
Activity (Staphylococcus aureus [16]): Active

Reference: ChEMBL document CHEMBL4402562, “Discovery of Novel Peptidomimetic Boronate ClpP Inhibitors with Noncanonical Enzyme Mechanism as Potent Virulence Blockers in Vitro and in Vivo” (J Med Chem, 2020)
